PP1 inh: blocks human PP1-alpha phosphatase, a PP5 counter-screen; P62136; purified PP1alpha, OMFP fluorescence; inhibition, % at 6.7 µM; actives 0.9% (n = 320,000);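 active means inhibition above the mean inhibition of all tested compounds plus 3 SD, computed separately for each screening campaign, cut at about 15% in these data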
T cruzi repl: T. cruzi replication inhibition. inhibition, % (test concentration not listed). T. cruzi beta-gal in NIH3T3, luminescence, 90 h. actives 1.4% (n = 300,000);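 active means mean inhibition across valid replicates above about 55%, limit read from the data; inconclusive means mean below that limit but half or more replicates reach it; inactive means mean below it, under half of replicates reach it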;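 further: signal also drops with host cell toxicity which is not excluded here; higher percent means less beta-gal luminescence so fewer parasites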
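Assay system: NIH/3T3 host cells with β-galactosidase reporter T. cruzi; input: 5,000 host fibroblasts per well; compound: single 50 nL compound addition per well in DMSO; timing: ≥90 h infection period, 3 h prior cell attachment; measured by: GalScreen β-gal luminescence, detergent lysis, 60 min; evaluation: percent inhibition of parasite-derived β-gal signal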
p-CIP stab down: p/CIP protein destabilization | Q05BA5 | F442A p/CIP-EGFP cells, EGFP fluorescence, 16 h | decrease of EGFP signal, % at 10 µM | actives 0.01% (n = 290,000);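 active means EGFP signal decrease of at least 30% at 10 µM or well 3 SD below plate mean, unless failing retest; inactive means the rest, including hits failing retest or dose response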
UBC13 polyUb: blocks human UBC13 polyubiquitin chain formation; TR-FRET; inhibition, % at 20 µM; P61088; actives 0.47% (n = 330,000); in the data active means inhibition above about 45%, passing the limit was not always enough; inconclusive means no clear call, values can overlap the other calls
AI-2 QS modul: modulates the Vibrio harveyi AI-2 quorum sensing system; Vibrio harveyi JMH597 AI-2 luminescence/OD600 ratio, 9 h; active compounds read low; strain lacks LuxN and CqsS sensors; 0 = neutral-control median; activity change, % at 7.5 µM; actives 0.4% (n = 300,000); AID 2094; in the data active means activity change below about -75%, passing the limit was not always enough; inconclusive means no clear call, values can overlap the other calls;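 further: luminescence divided by OD600 gain over 9 h not by final OD600 alone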
Large screens that a line does not name were inactive. The list is not random: actives were taken first. Their share in the collection is about 2.8%.

CCOc1ccc2oc(C(=O)NC3CCN(Cc4ccccc4)CC3)c(C)c2c1	T cruzi repl 61
CC(=O)Cn1ncc(Br)c(Br)c1=O	T cruzi repl 56 (no result: PP1 inh, UBC13 polyUb)
Cc1ccc(S(=O)(=O)N(C)C)cc1NC(=O)C(C)Sc1ccccc1 (stereo unspecified)	none
CN1CCN(CC(O)COc2ccccc2)CC1 (stereo unspecified)	none (no result: AI-2 QS modul)
CN1CCC(=C(c2ccc(Cl)cc2)c2ccccn2)CC1	T cruzi repl 69.0
COc1cc(C(=O)NNC(=O)c2cc(-c3ccccc3)n[nH]2)cc(OC)c1C	none (no result: T cruzi repl, p-CIP stab down, AI-2 QS modul)
CCOc1ccc(NC(=O)CSc2nnc(C)n2CC)cc1	none
Cc1ccc(C)c(NC(=S)NC(NC(=O)/C=C/c2ccccc2)C(Cl)(Cl)Cl)c1 (stereo unspecified)	none
O=C1C2=C(NC(=S)NC2c2ccc(Cl)cc2)NC(c2ccc(Cl)cc2)N1c1ccc(Cl)cc1 (stereo unspecified)	T cruzi repl 57
Nc1c(Cl)cc(Cl)cc1C(=O)OCC(=O)N1CCCC1=O	none (no result: p-CIP stab down)
Cc1ccc2c(CN3CCN(Cc4ccccc4)CC3)cc(=O)oc2c1C	T cruzi repl 57
COC(=O)c1ccc(C2C(C(=O)c3ccc(C)o3)=C(O)C(=O)N2c2cc(C)on2)cc1 (stereo unspecified)	PP1 inh 16.4
COc1ccc(CC(C)N2CCN(Cc3ccccc3)CC2)cc1OC (stereo unspecified)	none
Cc1onc(-c2ccccc2)c1C(=O)O/N=C(\N)c1ccc([N+](=O)[O-])o1	AI-2 QS modul inconclusive
COc1ccc(OC)c(S(=O)(=O)NCC(=O)NC2CCCCCC2)c1	none (no result: T cruzi repl, p-CIP stab down, AI-2 QS modul)
CCN1C(=NCCOC)N[C@@H](c2cccs2)C(C(=O)OC)=C1C	none
Cc1cc(C)n(-c2nc(NCCC(C)C)c3c4c(sc3n2)COC(C)(C)C4)n1	T cruzi repl 76 (no result: PP1 inh, UBC13 polyUb)
COc1ccc(C(=O)NCCN2C(=O)S/C(=C\c3cccnc3)C2=O)cc1[N+](=O)[O-]	none
COc1cccc(C(=O)C2CCCN(Cc3cccc(OCCO)c3)C2)c1 (stereo unspecified)	none
C/C(=N\OC(=O)c1c(-c2ccccc2Cl)noc1C)c1ccncc1	none
CCOC(=O)Cc1cc(=O)n2[nH]c(C)c(-c3ccccc3)c2n1	PP1 inh 15
N#Cc1ccc(C(=O)N(Cc2ccco2)c2c(N)n(Cc3ccccc3)c(=O)[nH]c2=O)cc1	none (no result: T cruzi repl, p-CIP stab down, AI-2 QS modul)
CCCCNc1c(-c2ccc(SC3CCCCC3)c(OC)c2)nc2ccc(Cl)cn12	T cruzi repl 69.6 (no result: p-CIP stab down)
CN(CC(=O)Nc1ccccc1Cl)C(=O)COC(=O)c1ccc([N+](=O)[O-])s1	none (no result: PP1 inh, T cruzi repl, p-CIP stab down, AI-2 QS modul)
O=C(NC1CCN(Cc2ccccc2)CC1)c1ccc(S(=O)(=O)NCc2ccco2)cc1	T cruzi repl 73
COC(CN(C)C(=O)c1ccc2c(c1)NC(=O)c1ccccc1S2)OC	none (no result: PP1 inh)
O=[N+]([O-])c1cccc(/C=N/Nc2nc(NCc3ccccc3)nc(N3CCOCC3)n2)c1O	PP1 inh 17
COc1ccc(/C=C/C(=O)OC2CCCCC2CN(C)C)cc1 (stereo unspecified)	none
O=C(CSc1nc2ccccc2c(=O)n1-c1ccccc1)N/N=C/C=C/c1ccccc1[N+](=O)[O-]	none
O=C(N/N=C\c1cc(Br)ccc1O)c1ccc(S(=O)(=O)N2CCCCC2)cc1	T cruzi repl 59
c1ccc(Nc2cc(Nc3ccccc3)[nH]n2)cc1	AI-2 QS modul -88
O=c1c2ccccc2nc(-c2ccc(Cl)cc2Cl)n1O	none
O=[N+]([O-])c1ccc(/C=[N+](\[O-])[C@@H]2CCCC[C@@H]2/[N+]([O-])=C/c2ccc([N+](=O)[O-])o2)o1	none
O=C(c1ccc2ccccc2c1)N1CCN(S(=O)(=O)/C=C/c2ccccc2)CC1	T cruzi repl 55
CCCn1ncc(CN2CCC(C(=O)Nc3cccc(-c4cccc(F)c4)c3)CC2)c1C	T cruzi repl 57.3
COCCN1C(=S)N[C@@H](c2cccc(F)c2)C(C(=O)OC)=C1C	UBC13 polyUb 85.6
O=C(O)c1ccc(N/N=C/c2cccc(F)c2)cc1	AI-2 QS modul -79
COc1ccc(/C=C/C(=O)NCc2cn(C)nc2C)cc1COc1ccc(Cl)cc1Br	none
Cc1cccc(CSc2nc3c(c(-c4cccs4)c2C#N)CN(C)CC3)c1	T cruzi repl 58
Cn1nc([N+](=O)[O-])nc1Oc1ccccc1C(=O)N1CCOCC1	T cruzi repl 93
CCc1cccc(N=c2c([N+](=O)[O-])nn(-c3ccc4c(c3)OCCO4)n2O)c1	T cruzi repl 70
CCN(CC(=O)NCc1ccc2c(c1)OCO2)S(=O)(=O)c1ccc(F)cc1	none
Cc1ccc(CN2C3=NCCCN3c3ccccc32)cc1	none (no result: T cruzi repl, AI-2 QS modul)
c1ccc(Nc2ccccc2Nc2ccccn2)nc1	none
O=C(NC1CCCCC1)C(c1ccc(F)cc1)N(C(=O)Cc1ccsc1)c1ccc(F)cc1 (stereo unspecified)	T cruzi repl 74
Nc1ccc2c(c1)C(=O)C(=O)c1ccccc1-2	PP1 inh 39, AI-2 QS modul inconclusive (no result: p-CIP stab down)
Cc1cc(N(C)C)nc(Nc2ccccc2)n1	none (no result: T cruzi repl, p-CIP stab down, AI-2 QS modul)
O=C(CN1C(=O)c2ccccc2C1=O)NCC1CCCO1 (stereo unspecified)	none
Cc1onc(-c2ccccc2Cl)c1C(=O)O/N=C(\N)c1ccccc1	T cruzi repl 59
NC(N)=N/N=C/c1cccc(Cl)c1Cl	T cruzi repl 55
O=C(/C(=C/c1ccc(Cl)cc1)c1nc2ccccc2[nH]1)c1cccs1	T cruzi repl 59
Cn1cc(C(=O)c2ccc(Cl)cc2Cl)cc1C(=O)N/N=C(\N)COc1ccc(Cl)cc1	PP1 inh 16
O=C(COC(=O)c1ccccc1OCc1ccccc1Cl)NCC1CCCO1 (stereo unspecified)	none (no result: PP1 inh, T cruzi repl, p-CIP stab down, AI-2 QS modul)
Cc1cc2c(NC(=O)CCCC(=O)O)cccc2nn1	none
C#CCOCCOCCOCCNc1nc(N2CCN(C(=O)CCCCCCCCCCNC(=O)[C@H](CCCN=C(N)N)n3cc(C[C@@H](C)CC)nn3)CC2)nc(N2CCN(C(=O)CCCCCCCCCCNC(=O)[C@@H]([C@H](C)CC)n3cc(CCCCCN)nn3)CC2)n1	PP1 inh 71, UBC13 polyUb 122 (no result: T cruzi repl, p-CIP stab down, AI-2 QS modul)
CCN(CC)CCSc1nnc2c3ccccc3n(Cc3ccccc3)c2n1	T cruzi repl 69
Cc1c(C(=O)Nc2ccccc2C(=O)N2CCCC2)cccc1[N+](=O)[O-]	none
c1ccc(OCc2nn3c(-c4ccco4)nnc3s2)cc1	PP1 inh 16
C=C1N(C)c2cc([N+](=O)[O-])c(N)cc2C1(C)C	T cruzi repl 67.8
CC(C)CN1C(=O)c2ccc(NC(=O)c3cccs3)cc2C1=O	none

Screening data as filed in PubChem BioAssay.
